Measurements published in ChEMBL document CHEMBL1157810, “Synthesis and evaluation of nitric oxide-releasing derivatives of farnesylthiosalicylic acid as anti-tumor agents” (Bioorg Med Chem, 2010).
Activity calls are given as the source filed them. The calls are words filed in the database; no cut-off is given here.

Tests used:
MDA-MB-231 [1] = experiment: Cytotoxicity against human MDA-MB-231 cells after 48 hrs by MTT assay; format: functional, cell-based; details: MDA-MB-231, 48 h
How it was run: (§1)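 Cells at 5–10 × 10³/well grown overnight in RPMI-1640, then exposed in triplicate to a concentration series for 48 h. MTT (1 mg/mL) added for the final 4 h, formazan dissolved in DMSO, read at 570 nm against 595 nm reference. Untreated cells served as negative control, 1% Triton-treated cells as positive control. Inhibition calculated relative to negative-control OD. IC50 taken as concentration giving 50% growth inhibition.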

SGC-7901 [2] = experiment: Cytotoxicity against human SGC7901 cells after 48 hrs by MTT assay; format: functional, cell-based; details: SGC-7901, 48 h; how it was run: as §1
MCF7 [3] = experiment: Cytotoxicity against human MCF7 cells after 48 hrs by MTT assay; format: functional, cell-based; details: MCF7, 48 h; how it was run: as §1
U-251 [4] = experiment: Cytotoxicity against human U251 cells after 48 hrs by MTT assay; format: functional, cell-based; details: U-251, 48 h; how it was run: as §1
[5] = Cytotoxicity against human U87 cells after 48 hrs by MTT assay; format: functional, cell-based, U-87MG ATCC; details: U-87 MG; how it was run: as §1
U-87MG ATCC = experiment: Induction of NO production in human U87 cells at 100 uM after 30 to 300 mins by Griess assay; format: functional, cell-based
How it was run: (§2)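 Cells treated with compound at 100 µM. Nitrate/nitrite in cell lysates measured by Griess reaction at 540 nm over 30–300 min and quantified from a sodium nitrate standard curve. Diluent-treated cells gave background. Reported values are means of two experiments at 240 min post-treatment.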

MDA-MB-231 [6] = experiment: Induction of NO production in human MDA-MB-231 cells at 100 uM after 30 to 300 mins by Griess assay; format: functional, cell-based; how it was run: as §2
MCF7 [7] = experiment: Induction of NO production in human MCF7 cells at 100 uM after 30 to 300 mins by Griess assay; format: functional, cell-based; how it was run: as §2
U-251 [8] = experiment: Induction of NO production in human U251 cells at 100 uM after 30 to 300 mins by Griess assay; format: functional, cell-based; how it was run: as §2
SGC-7901 [9] = experiment: Induction of NO production in human SGC7901 cells at 100 uM after 30 to 300 mins by Griess assay; format: functional, cell-based; how it was run: as §2
MDA-MB-231 [10] = experiment: Inhibition of Ras activation in human MDA-MB-231 cells assessed as reduction in phosphorylated Akt levels at 5 uM after 8 hrs by Western blot; format: cell-based
How it was run: (§3)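 MDA-MB-231 cells at 1.5 × 10⁵/mL exposed to 1 or 5 µM compound or vehicle for 8 h, then harvested and lysed. Lysates resolved by SDS–PAGE and immunoblotted with antibodies to phospho-Akt (Ser473), phospho-ERK (Thr202/Tyr204), phospho-Raf (Ser259), total Akt, total ERK and β-actin. Detection by HRP-conjugated secondary antibodies and enhanced chemiluminescence. Blots representative of two experiments.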

MDA-MB-231 [11] = experiment: Inhibition of Ras activation in human MDA-MB-231 cells assessed as reduction in phosphorylated ERK levels at 5 uM after 8 hrs by Western blot; format: cell-based; how it was run: as §3
MDA-MB-231 [12] = experiment: Inhibition of Ras activation in human MDA-MB-231 cells assessed as reduction in phosphorylated Raf levels at 5 uM after 8 hrs by Western blot; format: cell-based; how it was run: as §3
MDA-MB-231 [13] = experiment: Ratio of IC50 for FTA to IC50 for drug for cytotoxicity against human MDA-MB-231 cells after 48 hrs by MTT assay; format: functional
MDA-MB-231 [14] = experiment: Ratio of IC50 for sorafenib to IC50 for drug for cytotoxicity against human MDA-MB-231 cells after 48 hrs by MTT assay; format: functional
MDA-MB-231 [15] = experiment: Induction of NO production in human MDA-MB-231 cells at 100 uM after 30 to 300 mins by Griess assay in presence of hemoglobin; format: functional, cell-based
How it was run: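 MDA-MB-231 cells (5 × 10⁶/well) were treated in triplicate with 100 µM compound […], harvested and lysed. Lysates were mixed with Griess reagent for 30–300 min and absorbance read at 540 nm. Nitrate/nitrite was quantified against a sodium nitrate standard curve, with diluent-treated cells as background.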

MDA-MB-231 [16] = experiment: Cytotoxicity against human MDA-MB-231 cells after 24 hrs by MTT assay in presence of hemoglobin

Structure (SMILES) | IC50 (MDA-MB-231 [1]) | IC50 (SGC-7901 [2]) | IC50 (MCF7 [3]) | IC50 (U-251 [4]) | IC50 [5] | Activity (U-87MG ATCC) | Activity (MDA-MB-231 [6]) | Activity (MCF7 [7]) | Activity (U-251 [8]) | Activity (SGC-7901 [9]) | Activity (MDA-MB-231 [10]) | Activity (MDA-MB-231 [11]) | Activity (MDA-MB-231 [12]) | Ratio IC50 (MDA-MB-231 [13]) | Ratio IC50 (MDA-MB-231 [14]) | Activity (MDA-MB-231 [15]) | Activity (MDA-MB-231 [16])
O=S(=O)(c1ccccc1)c1c(OCCCCO)no[n+]1[O-] | 9.87 µM |  |  |  |  |  |  |  |  |  |  |  |  |  |  |  | 
O=S(=O)(c1ccccc1)c1c(OCC#CCO)no[n+]1[O-] | 6.97 µM |  |  |  |  |  |  |  |  |  |  |  |  |  |  |  | 
CC(C)=CCC/C(C)=C/CC/C(C)=C/CSc1ccccc1C(=O)NCC(=O)OC(C)CCOc1no[n+]([O-])c1S(=O)(=O)c1ccccc1 (stereo not drawn) | 7.26 µM | 11.9 µM | 9.11 µM | 10.8 µM | 15.3 µM |  |  |  |  |  |  |  |  |  |  |  | 
CC(C)=CCC/C(C)=C/CC/C(C)=C/CSc1ccccc1C(=O)NCC(=O)OCC#CCOc1no[n+]([O-])c1S(=O)(=O)c1ccccc1 | 7.23 µM | 11.4 µM | 6.91 µM | 11.7 µM | 14.8 µM | Active | Active | Active | Active | Active |  |  |  |  |  |  | 
CC(C)=CCC/C(C)=C/CC/C(C)=C/CSc1ccccc1C(=O)O [SALIRASIB] | 51.2 µM | 37.7 µM | 46.8 µM | 46.9 µM | 54 µM |  |  |  |  |  | inactive | inactive | inactive |  |  |  | 
CC(C)=CCC/C(C)=C/CC/C(C)=C/CSc1ccccc1C(=O)N[C@@H](C)C(=O)OCC#CCOc1no[n+]([O-])c1S(=O)(=O)c1ccccc1 | 1.01 µM | 11.4 µM | 5.03 µM | 7.31 µM | 5.18 µM |  |  |  |  |  |  |  |  |  |  |  | 
O=S(=O)(c1ccccc1)c1c(OCCOCCO)no[n+]1[O-] | 20.5 µM |  |  |  |  |  |  |  |  |  |  |  |  |  |  |  | 
CC(C)=CCC/C(C)=C/CC/C(C)=C/CSc1ccccc1C(=O)N1CCC[C@H]1C(=O)OCC#CCOc1no[n+]([O-])c1S(=O)(=O)c1ccccc1 | 1.07 µM | 7.35 µM | 5.49 µM | 3.56 µM | 13.5 µM | Active | Active | Active | Active | Active |  |  |  | 50 | 4 |  | 
CC(C)=CCC/C(C)=C/CC/C(C)=C/CSc1ccccc1C(=O)NCC(=O)OCCOCCOc1no[n+]([O-])c1S(=O)(=O)c1ccccc1 | 2.41 µM | 19.5 µM | 6.59 µM | 8.58 µM | 7.34 µM | Active | Active | Active | Active | Active |  |  |  |  |  |  | 
CC(C)=CCC/C(C)=C/CC/C(C)=C/CSc1ccccc1C(=O)N[C@@H](C)C(=O)OCCOCCOc1no[n+]([O-])c1S(=O)(=O)c1ccccc1 | 4.21 µM | 11.3 µM | 7.68 µM | 8.04 µM | 18.1 µM | Active | Active | Active | Active | Active | Active | Active | Active |  |  | inactive | inactive
